Screens deposited in PubChem BioAssay by Broad Institute.
rRNA inh HTS: selective bacterial rRNA inhibition in E. coli | 350,000 compounds, 1.6% hits | E. coli WT GFP vs humanized-ribosome RFP mutants, fluorescence, 24 h; stronger effect = lower value; DMSO median 0, no signal -100 | GFP signal change (wild-type ribosome), % (no concentration beside the values);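 active = significant combined selectivity score with lowered wild-type GFP, culture density cut under 30%, mutant RFP and density less affected; inactive = any of these conditions unmet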
SIRT5 block: sirtuin-5 (human) deacylase inhibition; Q9NXA8; Purified SirT5, succinyl-peptide AMC, trypsin-coupled fluorescence; inhibition, % at 15 µM; 330,000 compounds, 1.1% hits; AID 652115; in the data active = inhibition above about 15%; inconclusive = no clear call, values can overlap the other calls
Target sequence (Q9NXA8 whole entry, looked up): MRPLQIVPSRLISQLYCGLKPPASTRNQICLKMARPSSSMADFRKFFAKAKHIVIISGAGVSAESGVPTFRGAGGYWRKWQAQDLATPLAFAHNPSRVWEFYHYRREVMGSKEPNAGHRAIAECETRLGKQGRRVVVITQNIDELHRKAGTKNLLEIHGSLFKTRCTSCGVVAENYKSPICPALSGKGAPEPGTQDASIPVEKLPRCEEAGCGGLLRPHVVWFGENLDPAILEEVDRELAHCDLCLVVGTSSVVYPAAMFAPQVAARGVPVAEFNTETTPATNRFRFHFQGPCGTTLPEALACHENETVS
S100A4 inh HTS: S100A4-myosin IIA interaction inhibition | P26447 | S100A4/TAMRA-MyoIIA peptide fluorescence polarization | inhibition, % at 10.7 µM | 360,000 compounds, 0.14% hits;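 active = mean inhibition of at least 70% across replicates, with every replicate also reaching that level; inconclusive = mean inhibition reaches 70% but some replicates fall short; inactive = mean inhibition below 70%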
Target sequence (P26447 whole entry, looked up): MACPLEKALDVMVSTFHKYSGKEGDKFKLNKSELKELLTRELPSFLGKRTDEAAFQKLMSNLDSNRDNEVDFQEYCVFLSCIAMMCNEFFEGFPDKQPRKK
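System – human S100A4 monomer protein, biochemical binding assay · Buffer or medium – Calcium-containing HEPES buffer, pH 7.2 · Timing – 5 min between mix addition and reading · Also added – TAMRA-labelled myosin IIA heavy-chain peptide probe, 5 nM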
C2C12 statin: protects C2C12 myotubes from simvastatin toxicity | ATP luminescence, 48 h; scaled: DMSO 0, geranylgeraniol control 100 | rescue of ATP level, % at 7.49 µM | 330,000 compounds, 0.78% hits;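 active = mean ATP rescue above about 67%, or every replicate alone reaching that limit, limit read from the data, passing the limit was not always enough; inconclusive = no clear call, values can overlap the other calls; inactive = mean under the limit and some replicate under it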;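 note: myotubes were challenged with 10 µM simvastatin during compound exposure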
PGC1a acetyl inh: modulators of PGC1a acetylation. U2OS PGC1a acetylation, AlphaScreen anti-acetyl-lysine; with virally co-expressed GCN5 acetyltransferase. inhibition, % at 15.6 µM. 350,000 compounds, 0.17% hits. AID 651687;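 active = every replicate shows inhibition of at least 40%; inconclusive = mean inhibition at least 40% but some replicate below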;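 note: 0% = neutral control wells and 100% = positive control wells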
Cneo AK release: Cryptococcus neoformans lysis via adenylate kinase release. C. neoformans lysis, adenylate kinase release luminescence, 4 h; normalised: neutral wells 0, clomiphene wells 100. lysis activity, % at 15 µM. 360,000 compounds, 0.2% hits. AID 651654;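 active = mean lysis activity across replicates of at least 80%, whatever share of replicates individually reach that level; inactive = mean lysis activity below 80%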
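Material: C. neoformans cells | Amount: Yeast cell density of 5 × 10^6 cells/mL | Medium: Fresh YPD growth medium | Dosing: Single dose | Times: Static 4 h at 37 °C with compound, 1 h detection | Detection: AK luminescence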
The depositor's hits bear a star; ? = inconclusive; / = no result given. Rows were chosen to be rich in hits. Some 3% of all compounds tested hit in one or more screens of this group.

SMILES | rRNA inh HTS | SIRT5 block | S100A4 inh HTS | C2C12 statin | PGC1a acetyl inh | Cneo AK release
COCC(=O)N1C[C@@H]2[C@H](c3ccccc31)[C@H](CO)N2Cc1ccc(OC)cc1 | 4 | 3 | 3 | -2 | 9 | 63
CO[C@@H](CN(C)C(=O)Nc1ccc(Cl)cc1)[C@@H](C)CN(Cc1ccccc1Cl)[C@@H](C)CO | -6 | 5 | 7 | -17 | -8 | -4
COc1ccccc1-c1cn(CC[C@@H]2CC[C@@H](NC(=O)C3CCOCC3)[C@@H](CO)O2)nn1 | 3 | -1 | -3 | 3 | -12 | -2
COc1cccc(OC)c1OCCN1CCN(C(c2ccccc2)c2ccccc2)CC1 | -62 | 2 | -3 | 26 | -22 | 0
O=C(NCCN1CCC(n2c(=O)[nH]c3ccccc32)CC1)N1c2ccccc2Sc2ccccc21 | -36* | 0 | 2 | / | / | /
c1ccc(COc2cccc(-c3cc4nc(NCCc5ccncc5)ccn4n3)c2)cc1 | -32 | 19* | 3 | -26 | / | -9
CCOc1ccc(-c2nc3n(c(=O)c2C#N)CCCS3)cc1 | / | / | / | 103* | 4 | 6
O=C(C1CC1)N1CC2(C1)[C@@H](c1ccccc1)[C@@H](CO)N2C(=O)c1cccnc1 | -1 | -45 | 9 | / | 9 | /
C[C@@H]1CCCCO[C@@H](CN(C)CC2CCCCC2)[C@@H](C)CN([C@@H](C)CO)C(=O)c2cc(NS(=O)(=O)c3ccc(F)cc3)ccc2O1 | -39 | 19* | 1 | -86 | -6 | 5
CSCCC(NC(=O)c1ccccc1)C(=O)NCCCSc1ccccc1 (centres undefined) | -23* | 0 | 9 | -5 | / | 1
OC[C@H]1[C@@H](c2ccc(C#Cc3cccnc3)cc2)[C@H]2CN(Cc3ccccc3F)CCCCN21 | -17 | 3 | -40 | -9 | 0 | 2
COc1ccc(CCN2CN(S(=O)(=O)c3ccc(OC)cc3)c3nc4ccccc4nc32)cc1 | -9 | 0 | -1 | / | / | /
C=CCN(Cc1nc(-c2ccc(OC)cc2)no1)C(=O)c1ccc2c(c1)OCO2 | -11 | 17* | -16 | 4 | / | 2
O=C(CN1CCCC1)Nc1ccccc1Sc1ccc(Cl)cc1 | -42* | 0 | 0 | 11 | 4 | /
COc1ccc2nc(NC(=O)C34CC5CC(CC(NC(C)=O)(C5)C3)C4)sc2c1 | -27* | -1 | -2 | -19 | -2 | 2
CCCn1c(SCC(=O)Nc2ccccc2C(=O)OC)nc2c1c(=O)n(C)c(=O)n2C | / | / | / | 1 | -1 | 2
C[C@H]1CN([C@@H](C)CO)C(=O)Cc2cc(NC(=O)Nc3cccc4ccccc34)ccc2O[C@H]1CN(C)Cc1ccc(C(=O)O)cc1 | -2 | 9 | 27 | 1 | -2 | 8
CCCNC(=O)N1C[C@H](C)[C@H](OC)CN(C)C(=O)c2ccc(NC(=O)C3CCC3)cc2OC[C@H]1C | -3 | 2 | -45 | 5 | -1 | -2
COc1ccc(-c2n[nH]c(=S)n2C2CCCCC2)cc1 | / | / | / | 8 | 17 | /
CC(=O)/C(C#N)=C1\NC(=O)C(Cc2ccccc2)S1 (centres undefined) | / | / | / | / | -2 | -1
COc1ccc(-n2cnc3cc(NCc4cccs4)ccc32)cc1 | / | / | / | 127* | 4 | 1
CCc1ccc(CCC(=O)Nc2sc(C)c(C)c2C(=O)OC)o1 | -12 | -7 | 2 | 94* | -22 | -3
COCC(=O)N(C)C[C@H]1Oc2ncc(-c3ccccc3F)cc2C(=O)N([C@H](C)CO)C[C@H]1C | 2 | -1 | -25 | 4 | 12 | 22
CCCCn1c(N)c(Sc2ccc(Cl)cc2)c(=O)[nH]c1=O | -21* | 1 | 4 | 21 | -13 | -2
Cc1nc(SCCC(=O)O)c2cc(-c3ccccc3)sc2n1 | -26 | 2 | -2 | 67* | / | -3
SMILES | rRNA inh HTS | SIRT5 block | S100A4 inh HTS | C2C12 statin | PGC1a acetyl inh | Cneo AK release
COC(=O)c1ccc(C2CC(=O)NC3=C2C(=O)CCC3)cc1 (centres undefined) | / | / | / | 114* | -8 | 0
O=C(Nc1ccc2nn(-c3ccc(F)cc3)nc2c1)c1cccnc1 | 4 | -7 | 0 | / | -23 | /
COc1ccc(S(=O)(=O)Nc2ccc3c(c2)C(=O)N([C@@H](C)CO)C[C@@H](C)[C@@H](CN(C)CC2CC2)OCCCC[C@@H](C)O3)cc1 | 1 | 8 | 7 | 56 | 6 | 0
Cc1ccc(S(=O)(=O)N(C)C[C@@H]2Oc3ccc(NC(=O)Nc4c(C)noc4C)cc3C(=O)N([C@H](C)CO)C[C@@H]2C)cc1 | -2 | 16* | -7 | -4 | -13 | -2
Cn1c(=O)n(CC(=O)NC2CCCCC2)c(=O)c2ccccc21 | / | / | / | 72* | -4 | 0
O=C(Nc1cccc(Cl)c1)N1C[C@@H]2[C@H](c3ccccc31)[C@@H](CO)N2C(=O)c1cccnc1 | -51* | 2 | -8 | 33 | -7 | -3
CNC(=O)C[C@H]1CC[C@H]2[C@@H](COc3ccc(NC(=O)c4ccno4)cc3C(=O)N2C)O1 | 5 | / | / | 21 | 13 | -3
COC(=O)C1CCN(C(=O)COC(=O)c2ccc(OC)c(S(=O)(=O)N3CCCc4ccccc43)c2)CC1 | -21 | 2 | -31 | / | / | /
O=C(c1ccc(Cl)c(S(=O)(=O)N2CCCCCC2)c1)N1CCN(c2ccccc2O)CC1 | -44* | -1 | -18 | / | -7 | /
COc1ccc(C(=O)/C(=C\c2ccco2)N2C=CC=CC2=C(C#N)C#N)cc1 | / | / | / | -13 | 71* | -1
O=S(=O)(c1cccs1)N1CCCCN2[C@H](CO)[C@H](c3ccc(C4=CCCCC4)cc3)[C@@H]2C1 | / | 18* | 11 | / | -22 | 1
Cc1nnc(SCC(=O)Nc2ncc3c(n2)CCCC3=O)s1 | / | / | / | / | 1 | 1
Cc1ccc(-c2nnc(N3CCN(C(=O)c4cccs4)CC3)c3ccccc23)cc1 | -23 | 1 | -3 | / | / | /
